Inconclusive results are not listed.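 The calls were made as follows, unless noted: active = viability at or below 27.92% in each of two runs, the all-compound median minus 4 SD; inconclusive = no clear call, values can overlap the other calls; inactive = the rest.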
Columns and labels:
[1] = S. cerevisiae growth inhibition in permissive medium (OD615), pilot counter-assay for S. cerevisiae lifespan shortening project, permissive growth control (AID 705;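 active = growth inhibition above 25% in both replicates, a cutoff set 3 SD above the mean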); conditions: OD615, 24 h, at 10 µM, stronger effect = higher value
Summary of the method: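 System: engineered DeaD yeast; Medium: permissive raffinose/galactose medium; Compound dosing: 10 µM single dose, 0.25% DMSO; Incubation: 4 h cell pre-growth, 24 h exposure at 30 °C; Technique: OD at 615 nm; Evaluation: growth inhibition from lowered OD615 after 24 h.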

[2] = S. cerevisiae growth inhibition in restrictive medium, OD615, pilot screen, restrictive growth control, yeast lifespan reduction project (AID 706;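 active = growth inhibition above a set limit, 3 SD over mean compound inhibition, in both replicates, cut at about 43% in these data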;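 also: modified DeaD lifespan yeast strain shifted to restrictive glucose medium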); conditions: OD615, 48 h, at 10 µM, stronger effect = higher value
Summary of the method: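 Material: modified S. cerevisiae; buffer or medium: CSMM-D glucose medium; doses: one concentration, 10 µM final, 0.25% DMSO; incubation: 48 h compound exposure at 30 °C; detection: optical density at 615 nm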

[3] = doxorubicin toxicity protection in MRP-1 cells – H69AR cells, CellTiter-Glo, duplicate, MRP-1 activator project, pilot screen (AID 807;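 active = viability increase at or above a cutoff of the median across tested compounds plus 3 SD, cut at about 8.5% in these data, passing the limit was not always enough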;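 also: compound pretreatment 18-22 h then 72 h combined with doxorubicin; 0% = doxorubicin alone and 100% = vehicle without doxorubicin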); conditions: H69AR viability with doxorubicin, CellTiter-Glo luminescence; at 10 µM; stronger effect = higher value
[4] = viability of HCT116 without oncogenic beta-catenin – human colon tumor cells, pilot screen (AID 823;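 active = cell viability at or below a set limit in both duplicate runs, the limit being the all-compound median minus 4 SD, cut at about 23% in these data, passing the limit was not always enough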;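 also: 0% = wells killed by 20 µM Hyamine and 100% = untreated DMSO cell wells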); conditions: HCT116 beta-catenin knockout viability, CellTiter-Glo, 60 h; at 10 µM; stronger effect = lower value
[5] = viability of PTEN-null HCT116 cells – cell-based, HCT116 clonal line, CellTiter-Glo, pilot screen (AID 824); conditions: HCT116 PTEN-deleted viability, 60 h, at 10 µM, stronger effect = lower value;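 also: 0% = 20 µM Hyamine control and 100% = vehicle cell control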
[6] = RAM pathway blockade in budding yeast – dse1pr::URA3 reporter, 5-FOA selection, pilot screen (AID 869;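 active = inhibition over a set limit, the all-compound mean plus 3 SD, in both replicate runs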;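 also: 0% = DMSO wells with no growth and 100% = 10 µM 1-NA-PP1 with full growth; RAM network block rescues cells from 5-FOA so hits raise OD615 growth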); conditions: S. cerevisiae dse1pr::URA3 5-FOA growth, OD615, 2 d; at 10 µM; stronger effect = higher value; strain carries analog-sensitive mutant Cbk1 kinase
[7] = RAM signaling pathway blockade in yeast – S. cerevisiae, Pdr1DBD-CYC8 efflux-inhibited sensitized strain, primary screen (AID 1298;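 active = RAM network inhibition above 8.4% in each of two replicates, 3 SD over the compound average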;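 also: 0% = DMSO untreated cells without growth and 100% = 10 µM 1-NA-PP1 full growth; higher means more yeast growth rescued from 5-FOA killing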); conditions: S. cerevisiae cbk1-as DSE1-URA3 strain, 5-FOA growth OD615, 2 d; at 50 µM; stronger effect = higher value

O=C(NC1CCCCCCC1)c1cnccn1
inactive: growth inhibition [1] 0.775% | growth inhibition [2] 10.4% | viability increase [3] -0.43% | viability [4] 103% | viability [5] 93.7% | inhibition [6] 1.72% | RAM network inhibition [7] 1.71%

CC(=O)CSc1nc2ccc(Nc3nc(N4CCOCC4)nc(N4CCOCC4)n3)cc2s1
inactive: growth inhibition [1] 15.1% | growth inhibition [2] 38.6% | viability increase [3] -5.89% | viability [4] 66.6% | viability [5] 73.5% | inhibition [6] 0.87% | RAM network inhibition [7] 7.76%

CCCCOCCCNC(=O)Cc1cccs1
inactive: growth inhibition [1] -16.7% | growth inhibition [2] -10.3% | viability increase [3] -2.03% | viability [4] 91.8% | viability [5] 90% | inhibition [6] 0.465% | RAM network inhibition [7] 5.12%

O=C(NCCn1cc(SCC(=O)N2CCOCC2)c2ccccc21)c1ccccc1
inactive: growth inhibition [1] 1.06% | growth inhibition [2] -5.21% | viability increase [3] 0.4% | viability [4] 97% | viability [5] 99.8% | inhibition [6] -0.225% | RAM network inhibition [7] 0.78%

CC1CC(C)CN(S(=O)(=O)c2ccc(NC(=O)C3COc4ccccc4O3)cc2)C1 (stereo unspecified)
inactive: growth inhibition [1] -14.1% | growth inhibition [2] -24.7% | viability increase [3] -7.35% | viability [4] 53.9% | viability [5] 54.7% | inhibition [6] 3.38% | RAM network inhibition [7] 2.76%

COc1ccc(-n2c(Cc3cc(=O)[nH]c(=O)[nH]3)nnc2SCC(=O)Nc2ccccc2)cc1
inactive: growth inhibition [1] 5.82% | growth inhibition [2] 3.9% | viability increase [3] 0.25% | viability [4] 105% | viability [5] 98.7% | inhibition [6] 0.48% | RAM network inhibition [7] 2.13%

COc1ccc(CCNC(=O)c2cc3ccccn3n2)c(OC)c1OC
inactive: growth inhibition [1] -3.78% | growth inhibition [2] 7.63% | viability increase [3] -0.02% | viability [4] 112% | viability [5] 106% | inhibition [6] 1.92% | RAM network inhibition [7] -0.2%

CCOc1ccc(C2c3c(oc4cc(C)c(C)cc4c3=O)C(=O)N2CCCN(C)C)cc1OC (stereo unspecified)
inactive: growth inhibition [1] -3.33% | growth inhibition [2] -1.7% | viability increase [3] -1.6% | viability [4] 108% | viability [5] 98% | inhibition [6] -0.13% | RAM network inhibition [7] -0.66%

O=S(=O)(CCc1ccccc1)N1CCOCC1
inactive: growth inhibition [1] 1.85% | growth inhibition [2] -1.08% | viability increase [3] -1.35% | viability [4] 106% | viability [5] 103% | inhibition [6] 0.8% | RAM network inhibition [7] 2.83%

O=S(=O)(c1cccs1)N1CCCc2ccccc21
inactive: growth inhibition [1] -13.1% | growth inhibition [2] -18.4% | viability increase [3] -2.75% | viability [4] 83.5% | viability [5] 83.8% | inhibition [6] 1.71% | RAM network inhibition [7] 3.38%

Cc1ccc(C2/C(=C(/O)c3ccc(Br)cc3)C(=O)C(=O)N2Cc2ccco2)o1 (stereo unspecified)
inactive: growth inhibition [1] -16.2% | growth inhibition [2] 7.88% | viability increase [3] -6.07% | viability [4] 55% | viability [5] 65% | inhibition [6] 0.82% | RAM network inhibition [7] -1.74%

Cc1ccc(S(=O)(=O)Cc2ccc(C(=O)N3CCN(c4ccccn4)CC3)o2)cc1
inactive: growth inhibition [1] -6.39% | growth inhibition [2] -3.59% | viability increase [3] -4.22% | viability [4] 87.1% | viability [5] 79.8% | inhibition [6] 1.25% | RAM network inhibition [7] 3.12%

COC(=O)CSC1=C(C#N)C(c2ccc(C(C)C)cc2)CC(=O)N1 (stereo unspecified)
inactive: growth inhibition [1] -0.135% | growth inhibition [2] -3.29% | viability increase [3] 0.86% | viability [4] 89.8% | viability [5] 89.3% | inhibition [6] 3.04% | RAM network inhibition [7] 4.09%

CCOC(=O)c1ccc2c(c1)NC(=O)C(N1CCN(c3ccc(OC)cc3)CC1)S2 (stereo unspecified)
inactive: growth inhibition [1] 0.455% | growth inhibition [2] -5.2% | viability increase [3] -7.1% | viability [4] 74.6% | viability [5] 51.8% | inhibition [6] 4.31% | RAM network inhibition [7] 6.45%

CC(C)N(Cc1nc(-c2ccccc2)no1)S(=O)(=O)c1ccccc1
inactive: growth inhibition [1] -10.8% | growth inhibition [2] -9.29% | viability increase [3] 1.67% | viability [4] 89.3% | viability [5] 79.5% | inhibition [6] 0.555% | RAM network inhibition [7] 4.95%

CCOC(=O)C1CCN(C(=O)C2c3ccccc3C(=O)N(C)C2c2ccc(OC)cc2)CC1 (stereo unspecified)
inactive: growth inhibition [1] -7.75% | growth inhibition [2] -16.1% | viability increase [3] -4.5% | viability [4] 76.3% | viability [5] 85.8% | inhibition [6] 2.1% | RAM network inhibition [7] 1.79%

Cc1ccccc1-n1c(C)nc2ccccc21
inactive: growth inhibition [1] -17.5% | growth inhibition [2] -1.88% | viability increase [3] -0.13% | viability [4] 95.9% | viability [5] 93.7% | inhibition [6] 1.79% | RAM network inhibition [7] 1.56%

CCOC(=O)N1CCN(c2c(Nc3ccc4c(c3)OCCO4)c(=O)c2=O)CC1
inactive: growth inhibition [1] 4.17% | growth inhibition [2] 4.07% | viability increase [3] -1.02% | viability [4] 105% | viability [5] 105% | inhibition [6] 1.1% | RAM network inhibition [7] 2.05%

Source: PubChem BioAssay
